15 compounds from ChEMBL document CHEMBL4808222, “Design and Synthesis of Novel Spiro Derivatives as Potent and Reversible Monoacylglycerol Lipase (MAGL) Inhibitors: Bioisosteric Transformation from 3-Oxo-3,4-dihydro-2H-benzo[b][1,4]oxazin-6-yl Moiety” (J Med Chem, 2021) can be followed below.

Values after ≈ are worked out from the molar mass of the structure shown.

Series [1] is described as follows: Lipophilicity, logD of the compound at pH 7.4 by UPHLC analysis. It counts as physicochemical. The conditions noted are these: buffer.
Series [2] in a line: Drug uptake in C57BL/6J Jcl mouse assessed as brain concentration at 0.3 mg/kg, po measured after 60 mins by LC-MS/MS analysis. The series is classed as ADME, organism-based. The conditions noted are these: read-out: Drug uptake. The gist of the method: (§1)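 Male C57BL/6J Jcl mice, 8 weeks old, given a single oral dose as a suspension in 0.5% methylcellulose at 10 mL/kg. Plasma and brain hemispheres collected 60 min post-dose (n = 4 per group). Levels measured by LC/MS/MS.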

A short description of series [3]: Drug uptake in C57BL/6J Jcl mouse assessed as plasma concentration at 0.1 mg/kg, po measured after 60 mins by LC-MS/MS analysis. It counts as ADME, organism-based. The conditions noted are these: read-out: Drug uptake. In outline: as §1
Series [4] is described as follows: Drug uptake in C57BL/6J Jcl mouse assessed as brain concentration at 0.1 mg/kg, po measured after 60 mins by LC-MS/MS analysis. As to conditions: read-out: Drug uptake. It counts as ADME, organism-based. In outline:
as §1

The nature of series [5]: Drug uptake in C57BL/6J Jcl mouse assessed as brain concentration at 1 mg/kg, po measured after 60 mins by LC-MS/MS analysis. The conditions noted are these: read-out: Drug uptake. The series is classed as ADME, organism-based. The gist of the method:
as §1

Series [6] can be described thus: Drug uptake in C57BL/6J Jcl mouse assessed as plasma concentration at 3 mg/kg, po measured after 60 mins by LC-MS/MS analysis. It counts as ADME, organism-based. The conditions noted are these: read-out: Drug uptake. The gist of the method:
as §1

Series [7] can be described thus: Drug uptake in C57BL/6J Jcl mouse assessed as brain concentration at 10 mg/kg, po measured after 60 mins by LC-MS/MS analysis. As to conditions: read-out: Drug uptake. The series is classed as ADME, organism-based. In outline:
as §1

Series [8] in a line: Drug uptake in C57BL/6J Jcl mouse assessed as brain concentration at 3 mg/kg, po measured after 60 mins by LC-MS/MS analysis. The series is classed as ADME, organism-based. The conditions noted are these: read-out: Drug uptake. In outline: as §1
The nature of series [9]: Drug uptake in C57BL/6J Jcl mouse assessed as plasma concentration at 10 mg/kg, po measured after 60 mins by LC-MS/MS analysis. It counts as ADME, organism-based. The conditions noted are these: read-out: Drug uptake. In outline: as §1
The nature of series [10]: Drug uptake in C57BL/6J Jcl mouse assessed as plasma concentration at 1 mg/kg, po measured after 60 mins by LC-MS/MS analysis. The series is classed as ADME, organism-based. The conditions noted are these: read-out: Drug uptake. The gist of the method:
as §1

Series [11] can be described thus: Aqueous solubility of the compound in pH 6.8 JP2 fluid measured after 18 hrs by shake flask method based UHPLC analysis. The series is classed as physicochemical.
Series [12] in a line: Drug uptake in C57BL/6J Jcl mouse assessed as plasma concentration at 0.3 mg/kg, po measured after 60 mins by LC-MS/MS analysis. It counts as ADME, organism-based. The conditions noted are these: read-out: Drug uptake. In outline: as §1

In [1], `O=C1CCC(CCC(=O)N2CCC(COc3ccc(F)cc3Cl)CC2)N1` (stereo unspecified) yielded a log distribution coefficient (logD) of 3.

`Cc1cc(COC2CN(C(=O)[C@H]3C[C@]4(COC(=O)N4)C3)C2)ccc1Cl` displayed a pH-dependent lipophilicity (logD) in [1] of 2.4.

`CC(Oc1ccc(F)cc1Cl)C1CCN(C(=O)[C@H]2C[C@]3(COC(=O)N3)C2)CC1` (stereo partly specified) displayed a logD in series [1] of 2.8.

For `O=C1N[C@]2(CO1)C[C@H](C(=O)N1CC(OCc3ccc(C(F)(F)F)c(C(F)(F)F)c3)C1)C2`, in series [1], the logD was determined as 2.5.

Consider `O=C1N[C@]2(CO1)C[C@H](C(=O)N1CC(OCc3ccc(Cl)cc3Cl)C1)C2`, for which the logD in [1] came to 2.5.

In series [1], `O=C1CC[C@@H](CCC(=O)N2CCC(COc3ccc(F)cc3Cl)CC2)N1` registered a logD of 2.7.

As to `O=C1N[C@]2(CO1)C[C@H](C(=O)N1CC(OCc3ccc(C(F)(F)F)c(Cl)c3)C1)C2`, the logD in series [1] is 2.4.

As for `O=C1CCC2(CCCN(C(=O)N3CCC(COc4ccc(F)cc4Cl)CC3)C2)N1` (stereo unspecified), the logD in [1] was found to be 3.1.

As for `O=C1CCC(COC(=O)N2CCC(COc3ccc(F)cc3Cl)CC2)N1` (stereo unspecified), the log distribution coefficient (logD) in series [1] turned out to be 2.7.

In turn, `O=C1N[C@]2(CO1)C[C@H](C(=O)N1CCC(COc3ccc(F)cc3Cl)CC1)C2` came in with a logD in series [1] of 2.6.

In series [1], `CCC(Oc1ccc(F)cc1Cl)C1CCN(C(=O)[C@H]2C[C@]3(COC(=O)N3)C2)CC1` (stereo partly specified) displayed a logD of 3.1.

`O=C1COc2ncc(C(=O)N3CCC(COc4ccc(F)cc4Cl)CC3)cc2N1` registered a log distribution coefficient (logD) in series [1] of 3.

In [1], `O=C1COCC(CCC(=O)N2CCC(COc3ccc(F)cc3Cl)CC2)N1` (stereo unspecified) had a logD of 2.7.

`Cc1ccc(COC2CN(C(=O)[C@H]3C[C@]4(COC(=O)N4)C3)C2)cc1Cl`: the concentration at 1 h in series [2] came to 99 ng/g; in series [3] it was 17 ng/mL; in [4], 31 ng/g; in series [5], 169 ng/g; in series [6], 457 ng/mL; in series [7] it was 711 ng/g. Also, the concentration at 1 h in series [8] came out at 322 ng/g; in [9], 1520 ng/mL; in series [10] it was 163 ng/mL; in series [12], 62 ng/mL. In series [11], this compound showed a solubility (thermodynamic) at 18 h of 330 µg/mL (≈ 905 µM). The same compound displayed a logD in series [1] of 2.3.

With `O=C1CC[C@H](CCC(=O)N2CCC(COc3ccc(F)cc3Cl)CC2)N1`, in [1], the pH-dependent lipophilicity (logD) was 2.7.
